From ChEMBL document CHEMBL1777677, “Synthesis of chromone carboxamide derivatives with antioxidative and calpain inhibitory properties” (Eur J Med Chem, 2011)

What was measured:
[1] = Inhibition of human erythrocyte calpain using Suc-Leu-Tyr-AMC substrate after 30 mins by spectrofluorimetry
Method in brief: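 Human erythrocyte calpain I, 34 nM stock added to start, with Suc-Leu-Tyr-AMC, NaCl and CaCl2 in 50 mM Tris–HCl pH 7.5, 1 mM DTT; DMSO ≤1% final. After 30 min at rt, AMC fluorescence read (ex 380/em 460 nm) against calpain-free blank. IC50 from percent inhibition across concentrations; means ± SD, three independent experiments.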

Liver = test: Antioxidant activity in rat liver homogenates assessed as inhibition of iron-ascorbic acid mix-induced lipid peroxidation after 30 mins by TBARS assay; type: functional, tissue-based; details: 0.5 h
Method in brief: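 Rat liver homogenate (11 mg protein/ml, Bradford vs BSA) incubated with 10 µM […], 0.4 mM ascorbic acid and graded compound concentrations in 50 mM Tris–HCl pH 7.5, 37 °C for 30 min. Stopped with TBA–TCA reagent containing HCl and BHT, heated 95 °C 30 min, centrifuged, supernatant A535 read. IC50 from three independent experiments, means ± SD.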

[2] = system: Radical scavenging activity; test: Antioxidant activity assessed as DPPH free radical scavenging activity after 30 mins; type: functional
Method in brief: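 Test samples in ethanol mixed with 100 µM ethanolic DPPH, incubated 37 °C for 30 min; absorbance read at 515 nm. Percent inhibition taken against ethanol-treated controls; IC50 is the concentration scavenging 50% of DPPH radicals. Means ± SD of three independent experiments.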

| SMILES | IC50 [1] [nM] | IC50 (Liver) [nM] | IC50 [2] [nM] |
| --- | --- | --- | --- |
| COc1ccc(CCNC(=O)C(=O)[C@H](Cc2ccccc2)NC(=O)c2oc3cc(OC)c(O)cc3c(=O)c2C)cc1 | 100 |  |  |
| COc1cc2oc(C(=O)N[C@@H](Cc3ccccc3)C(=O)C(=O)NCc3ccccc3)c(C)c(=O)c2cc1O | 110 |  |  |
| O=C1O[C@H]([C@@H](O)CO)C(O)=C1O [ASCORBIC ACID] |  | > 100000 | 30800 |
| Cc1c(C(=O)N[C@@H](Cc2ccccc2)C(=O)C(N)=O)oc2ccccc2c1=O | 70 | > 100000 | > 100000 |
| Cc1c(C(=O)N[C@@H](Cc2ccccc2)C(=O)C(=O)NCc2ccccc2)oc2cc(O)c(O)cc2c1=O | 280 | 48700 | 26500 |
| COc1ccc(CCNC(=O)C(=O)[C@H](Cc2ccccc2)NC(=O)c2oc3cc(OC)ccc3c(=O)c2C)cc1 | 230 |  |  |
| COc1cc2oc(C(=O)N[C@@H](Cc3ccccc3)C(=O)C(N)=O)c(C)c(=O)c2cc1OC | 90 |  |  |
| COc1ccc(CCNC(=O)C(=O)[C@H](Cc2ccccc2)NC(=O)c2oc3cc(O)ccc3c(=O)c2C)cc1 | 90 |  |  |
| COc1ccc(CCNC(=O)C(=O)[C@H](Cc2ccccc2)NC(=O)c2oc3cc(O)c(O)cc3c(=O)c2C)cc1 | 1290 | 52500 | 41400 |
| COc1ccc(CCNC(=O)C(=O)[C@H](Cc2ccccc2)NC(=O)c2oc3cc(OC)c(OC)cc3c(=O)c2C)cc1 | 270 |  |  |
| COc1ccc2c(=O)c(C)c(C(=O)N[C@@H](Cc3ccccc3)C(=O)C(N)=O)oc2c1 | 120 |  |  |
| Cc1c(C(=O)N[C@@H](Cc2ccccc2)C(=O)C(=O)NCc2ccccc2)oc2cc(O)ccc2c1=O | 130 |  |  |
| COc1ccc2c(=O)c(C)c(C(=O)N[C@@H](Cc3ccccc3)C(=O)C(=O)NCc3ccccc3)oc2c1 | 430 |  |  |
| COc1cc2oc(C(=O)N[C@@H](Cc3ccccc3)C(=O)C(=O)NCc3ccccc3)c(C)c(=O)c2cc1OC | 190 |  |  |
